In ChEMBL document CHEMBL2331216, “Synthesis and biological activities of a new class of heat shock protein 90 inhibitors, designed by energy-based pharmacophore virtual screening” (J Med Chem, 2013):
Activity calls are given as the source filed them.

What was measured:
Heat shock protein HSP90 [1] = target: T1, Heat shock protein HSP90 (Homo sapiens, UniProt P07900+P08238); experiment: Inhibition of biotinylated geldanamycin binding to human recombinant Hsp90 ATP binding domain after 60 mins by fluorescence assay; type: protein assay
[2] = Antiproliferative activity against human melanoma cells after 48 hrs by sulforhodamine B assay; type: functional; details: Melanoma cell
Summary of the method: (§1)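 Compounds run through the NCI DTP screen on its full human tumour cell line panels. Those that passed the selection criteria were tested twice in the five-dose concentration format. The MG_MID for each experiment is the arithmetic mean over all cell lines tested.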

[3] = Antiproliferative activity against human leukemia cells after 48 hrs by sulforhodamine B assay; type: functional; details: Leukemia cell; summary of the method: as §1
[4] = Antiproliferative activity against human breast cancer cells after 48 hrs by sulforhodamine B assay; type: functional; details: Cancer cell lines; summary of the method: as §1
[5] = Antiproliferative activity against human CNS cancer cells after 48 hrs by sulforhodamine B assay; type: functional; details: Cancer cell lines; summary of the method: as §1
[6] = Antiproliferative activity against human colon cancer cells after 48 hrs by sulforhodamine B assay; type: functional; details: Cancer cell lines; summary of the method: as §1
[7] = Antiproliferative activity against human non-small cell lung cancer cells after 48 hrs by sulforhodamine B assay; type: functional; details: Cancer cell lines; summary of the method: as §1
[8] = Antiproliferative activity against human ovarian cancer cells after 48 hrs by sulforhodamine B assay; type: functional; details: Cancer cell lines; summary of the method: as §1
[9] = Antiproliferative activity against human renal cancer cells after 48 hrs by sulforhodamine B assay; type: functional; details: Cancer cell lines; summary of the method: as §1
[10] = Antiproliferative activity against human prostate cancer cells after 48 hrs by sulforhodamine B assay; type: functional; details: Cancer cell lines; summary of the method: as §1
SF-295 = experiment: Antiproliferative activity against human SF295 cells after 48 hrs by sulforhodamine B assay; type: functional; details: SF-295, 48 h; summary of the method: as §1
NCI-H522 = experiment: Antiproliferative activity against human NCI-H522 cells after 48 hrs by sulforhodamine B assay; type: functional; details: NCI-H522, 48 h; summary of the method: as §1
MCF7 [11] = experiment: Cell cycle arrest in human MCF7 cells assessed as decrease in S phase cells at 0.548 uM after 48 hrs by propidium iodide staining-based FACS flow cytometric analysis; type: functional
Summary of the method: (§2)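 Cells were collected and DNA stained with propidium iodide. Flow cytometry gave the cell cycle phase distribution against untreated controls. Values are mean ± SD of three independent experiments.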

MCF7 [12] = experiment: Cell cycle arrest in human MCF7 cells assessed as decrease in G0/G1 phase cells at 0.548 uM after 48 hrs by propidium iodide staining-based FACS flow cytometric analysis; type: functional; summary of the method: as §2
MCF7 [13] = experiment: Cell cycle arrest in human MCF7 cells assessed as decrease in G2/M phase cells at 0.548 uM after 48 hrs by propidium iodide staining-based FACS flow cytometric analysis; type: functional; summary of the method: as §2
MCF7 [14] = experiment: Cell cycle arrest in human MCF7 cells assessed as accumulation at sub G0/G1 phase at 0.548 uM after 48 hrs by propidium iodide staining-based FACS flow cytometric analysis; type: functional; summary of the method: as §2
MCF7 [15] = experiment: Cell cycle arrest in human MCF7 cells assessed as decrease in S phase cells at 0.548 uM after 24 hrs by propidium iodide staining-based FACS flow cytometric analysis (reference value: 11 %); type: functional; parameters: scale not given: the % may be the effect or the level left; summary of the method: as §2
MCF7 [16] = experiment: Cell cycle arrest in human MCF7 cells assessed as decrease in G0/G1 phase cells at 0.548 uM after 24 hrs by propidium iodide staining-based FACS flow cytometric analysis (reference value: 65 %); type: functional; parameters: scale not given: the % may be the effect or the level left; summary of the method: as §2
MCF7 [17] = experiment: Cell cycle arrest in human MCF7 cells assessed as increase in G2/M phase cells at 0.548 uM after 24 hrs by propidium iodide staining-based FACS flow cytometric analysis (reference value: 24 %); type: functional; summary of the method: as §2
Heat shock protein HSP90 [18] = target: T1, Heat shock protein HSP90; experiment: Inhibition of Hsp90 in human MCF7 cells assessed as decrease in Cdk4 level at 0.5 to 2 fold GI50 after 24 hrs by Western blotting analysis; type: cell-based
Summary of the method: (§3)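 Total cellular extracts were analysed by Western blot for Cdk4, c-Raf, ErbB2 and Hsp72, with β-actin as the loading control.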

Heat shock protein HSP90 [19] = target: T1, Heat shock protein HSP90; experiment: Inhibition of Hsp90 in human MCF7 cells assessed as decrease in cRAF level at 0.5 to 2 fold GI50 after 24 hrs by Western blotting analysis; type: cell-based; summary of the method: as §3
Heat shock protein HSP90 [20] = target: T1, Heat shock protein HSP90; experiment: Inhibition of Hsp90 in human MCF7 cells assessed as decrease in ErbB2 level at 0.5 to 2 fold GI50 after 24 hrs by Western blotting analysis; type: cell-based; summary of the method: as §3
Heat shock protein HSP90 [21] = target: T1, Heat shock protein HSP90; experiment: Inhibition of Hsp90 in human MCF7 cells assessed as decrease in Cdk4 level after 24 hrs by Western blotting analysis; type: cell-based; summary of the method: as §3
Heat shock protein HSP90 [22] = target: T1, Heat shock protein HSP90; experiment: Inhibition of Hsp90 in human MCF7 cells assessed as decrease in cRAF level after 24 hrs by Western blotting analysis; type: cell-based; summary of the method: as §3
Heat shock protein HSP90 [23] = target: T1, Heat shock protein HSP90; experiment: Inhibition of Hsp90 in human MCF7 cells assessed as decrease in ErbB2 level after 24 hrs by Western blotting analysis; type: cell-based; summary of the method: as §3
Heat shock protein HSP90 [24] = target: T1, Heat shock protein HSP90; experiment: Inhibition of Hsp90 in human MCF7 cells assessed as upregulation of Hsp72 at 0.5 to 2 fold GI50 after 24 hrs by Western blotting analysis; type: cell-based; summary of the method: as §3
MCF7 [25] = experiment: Antitumor activity in human MCF7 cells assessed as induction of necrosis after 24 hrs by LDH assay; type: functional, cell-based
MCF7 [26] = experiment: Cell cycle arrest in human MCF7 cells assessed as accumulation at G2/M phase after 24 hrs by propidium iodide staining-based FACS flow cytometric analysis; type: functional; summary of the method: as §2

Compound	EC50 (Heat shock protein HSP90 [1])	GI50 [2]	GI50 [3]	GI50 [4]	GI50 [5]	GI50 [6]	GI50 [7]	GI50 [8]	GI50 [9]	GI50 [10]	also measured
COc1ccc(-c2cc(-c3cccc(NS(C)(=O)=O)c3)nc(N)c2C#N)cc1OC	867 nM										
COc1ccc(-c2cc(-c3cccc(NS(C)(=O)=O)c3)nc(N)c2C#N)cc1	541 nM	80 nM	100 nM	140 nM	80 nM	100 nM	130 nM	220 nM	130 nM	130 nM	
COc1ccccc1-c1cc(-c2cccc(NS(C)(=O)=O)c2)nc(N)c1C#N	634 nM										
CS(=O)(=O)Nc1cccc(-c2cc(-c3ccccc3Br)c(C#N)c(N)n2)c1	> 10000 nM										
CN(C)c1ccc(-c2cc(-c3cccc(NS(C)(=O)=O)c3)nc(N)c2C#N)cc1	371 nM	60 nM	40 nM	100 nM	40 nM	40 nM	60 nM	80 nM	50 nM	30 nM	
CS(=O)(=O)Nc1cccc(-c2cc(-c3ccccc3Cl)c(C#N)c(N)n2)c1	950 nM	660 nM	580 nM	460 nM	510 nM	550 nM	1100 nM	980 nM	660 nM	780 nM	
COc1cccc(-c2cc(-c3cccc(NS(C)(=O)=O)c3)nc(N)c2C#N)c1O	252 nM	120 nM	140 nM	260 nM	160 nM	150 nM	250 nM	210 nM	290 nM	130 nM	GI50 (SF-295): 43 nM; GI50 (NCI-H522): 24 nM; Activity (MCF7 [11]): Active; Activity (MCF7 [12]): Active; Activity (MCF7 [13]): Active; Activity (MCF7 [14]): Active; Activity (MCF7 [15]): 7%; Activity (MCF7 [16]): 40%; Activity (MCF7 [17]): 53%; inhibition (Heat shock protein HSP90 [18]): Active; inhibition (Heat shock protein HSP90 [19]): Active; inhibition (Heat shock protein HSP90 [20]): Active; inhibition (Heat shock protein HSP90 [21]): Dose-dependent effect; inhibition (Heat shock protein HSP90 [22]): Dose-dependent effect; inhibition (Heat shock protein HSP90 [23]): Dose-dependent effect; inhibition (Heat shock protein HSP90 [24]): Active; Activity (MCF7 [25]): Active; Activity (MCF7 [26]): Dose-dependent effect

More lines, main results first:

EC50 (Heat shock protein HSP90 [1])	Compound	GI50 [2]	GI50 [3]	GI50 [4]	GI50 [5]	GI50 [6]	GI50 [7]	GI50 [8]	GI50 [9]	GI50 [10]	also measured
> 10000 nM	CS(=O)(=O)Nc1cccc(-c2cc(-c3cccc(F)c3)c(C#N)c(N)n2)c1										
> 10000 nM	COc1cccc(-c2cc(-c3cccc(NS(C)(=O)=O)c3)nc(N)c2C#N)c1										
783 nM	CCN(CC)c1ccc(-c2cc(-c3cccc(NS(C)(=O)=O)c3)nc(N)c2C#N)cc1										
> 10000 nM	CS(=O)(=O)Nc1cccc(-c2cc(-c3ccc(O)cc3)c(C#N)c(N)n2)c1										
